ChEMBL document CHEMBL5653626 (ChemMedChem, 2016)

Key:
[1] = target: T1, Solute carrier family 2, facilitated glucose transporter member 1 (Homo sapiens, UniProt P11166); test: (§1) Inhibition of human GLUT1 expressed in human DLD-1 cells assessed as reduction in glucose uptake by measuring decrease in ATP production incubated for 15 mins in presence of oxidative phosphorylation inhibitor rotenone by CellTiter-Glo Luminescent Cell Viability Assay; type: cell-based
T1 sequence (P11166 whole entry): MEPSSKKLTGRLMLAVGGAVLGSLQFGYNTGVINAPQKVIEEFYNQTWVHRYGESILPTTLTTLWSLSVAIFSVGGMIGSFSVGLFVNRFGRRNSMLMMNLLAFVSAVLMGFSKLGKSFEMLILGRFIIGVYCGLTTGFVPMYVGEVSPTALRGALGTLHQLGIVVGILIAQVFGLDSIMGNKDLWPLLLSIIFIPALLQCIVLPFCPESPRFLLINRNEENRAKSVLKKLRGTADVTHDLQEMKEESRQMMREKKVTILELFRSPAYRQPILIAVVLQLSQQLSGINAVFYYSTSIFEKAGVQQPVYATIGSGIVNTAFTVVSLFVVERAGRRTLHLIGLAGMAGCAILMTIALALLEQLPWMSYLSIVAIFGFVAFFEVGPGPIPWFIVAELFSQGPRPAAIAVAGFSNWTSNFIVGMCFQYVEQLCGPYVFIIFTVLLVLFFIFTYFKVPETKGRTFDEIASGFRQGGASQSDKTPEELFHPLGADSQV

[2] = target: T2, Solute carrier family 2, facilitated glucose transporter member 2 (Homo sapiens, UniProt P11168); test: Inhibition of human GLUT2 expressed in CHO cells assessed as reduction in fructose uptake by measuring decrease in ATP production incubated for 15 mins in presence of oxidative phosphorylation inhibitor rotenone by CellTiter-Glo Luminescent Cell Viability Assay; type: cell-based
T2 sequence (P11168 whole entry): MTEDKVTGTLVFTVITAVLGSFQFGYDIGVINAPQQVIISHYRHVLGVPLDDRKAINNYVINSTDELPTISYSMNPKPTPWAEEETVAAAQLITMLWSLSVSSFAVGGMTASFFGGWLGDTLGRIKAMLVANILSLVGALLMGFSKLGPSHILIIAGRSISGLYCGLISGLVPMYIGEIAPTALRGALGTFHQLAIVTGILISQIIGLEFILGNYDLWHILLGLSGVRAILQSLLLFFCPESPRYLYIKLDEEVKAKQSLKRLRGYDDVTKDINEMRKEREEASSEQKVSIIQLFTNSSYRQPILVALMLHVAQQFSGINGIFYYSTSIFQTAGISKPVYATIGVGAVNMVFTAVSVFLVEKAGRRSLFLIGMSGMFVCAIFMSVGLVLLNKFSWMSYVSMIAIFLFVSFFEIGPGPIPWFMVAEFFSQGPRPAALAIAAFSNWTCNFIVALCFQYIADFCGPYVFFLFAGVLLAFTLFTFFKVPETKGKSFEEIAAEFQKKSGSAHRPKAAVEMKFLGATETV

[3] = target: T3, Solute carrier family 2, facilitated glucose transporter member 3 (Homo sapiens, UniProt P11169); test: Inhibition of human GLUT3 expressed in human GLUT1-/- DLD-1 cells assessed as reduction in glucose uptake by measuring decrease in ATP production incubated for 15 mins in presence of oxidative phosphorylation inhibitor rotenone by CellTiter-Glo Luminescent Cell Viability Assay; type: cell-based
T3 sequence (P11169 whole entry): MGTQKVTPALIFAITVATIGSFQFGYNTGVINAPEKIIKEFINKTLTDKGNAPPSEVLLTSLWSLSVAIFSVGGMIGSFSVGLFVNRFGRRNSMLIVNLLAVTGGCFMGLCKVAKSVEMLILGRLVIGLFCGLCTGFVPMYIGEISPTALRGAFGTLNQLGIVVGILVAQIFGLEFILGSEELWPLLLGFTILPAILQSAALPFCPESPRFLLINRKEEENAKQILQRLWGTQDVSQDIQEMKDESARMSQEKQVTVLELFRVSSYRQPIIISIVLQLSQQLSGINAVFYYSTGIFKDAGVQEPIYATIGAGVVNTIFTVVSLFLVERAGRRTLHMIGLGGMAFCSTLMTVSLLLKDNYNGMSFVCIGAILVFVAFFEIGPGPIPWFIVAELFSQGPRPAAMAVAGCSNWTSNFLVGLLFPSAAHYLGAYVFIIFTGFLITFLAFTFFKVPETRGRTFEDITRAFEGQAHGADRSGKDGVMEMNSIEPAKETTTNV

[4] = target: T4, Solute carrier family 2, facilitated glucose transporter member 4 (Homo sapiens, UniProt P14672); test: as §1, with “GLUT4” for “GLUT1”, “CHO” for “human DLD-1”, “preincubated” for “incubated”, “for 20 mins followed by glucose addition and measured after” for “for”; type: cell-based
T4 sequence (P14672 whole entry): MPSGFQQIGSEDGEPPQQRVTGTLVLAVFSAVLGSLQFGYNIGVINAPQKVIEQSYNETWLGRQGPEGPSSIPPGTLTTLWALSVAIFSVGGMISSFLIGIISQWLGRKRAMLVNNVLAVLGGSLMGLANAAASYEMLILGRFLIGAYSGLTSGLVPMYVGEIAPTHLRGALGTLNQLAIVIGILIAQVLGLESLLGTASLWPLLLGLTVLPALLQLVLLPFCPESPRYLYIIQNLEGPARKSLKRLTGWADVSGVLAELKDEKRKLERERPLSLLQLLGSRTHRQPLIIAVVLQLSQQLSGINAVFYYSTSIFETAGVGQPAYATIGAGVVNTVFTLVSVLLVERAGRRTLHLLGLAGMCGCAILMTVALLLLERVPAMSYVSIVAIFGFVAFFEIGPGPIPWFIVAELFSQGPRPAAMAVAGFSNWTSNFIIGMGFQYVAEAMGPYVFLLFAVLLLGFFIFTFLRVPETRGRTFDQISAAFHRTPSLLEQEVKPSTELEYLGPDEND

[5] = Clearance in rat hepatocytes; type: ADME, cell-based, Hepatocyte
[6] = Clearance in human liver microsomes; type: ADME, Microsome
[7] = Clearance in mouse liver microsomes; type: ADME, Microsome
[8] = Clearance in dog liver microsomes; type: ADME, Canis lupus familiaris, Microsome
[9] = Stability in human liver microsomes assessed as maximum bioavailability; type: ADME, Microsome; conditions: read-out: Fmax
[10] = Stability in mouse liver microsomes assessed as maximum bioavailability; type: ADME, Microsome; conditions: read-out: Fmax
[11] = Stability in dog liver microsomes assessed as maximum bioavailability; type: ADME, Canis lupus familiaris, Microsome; conditions: read-out: Fmax
[12] = Clearance in dog hepatocytes; type: ADME, cell-based, Canis lupus familiaris, Hepatocyte
[13] = Stability in dog hepatocytes assessed as maximum bioavailability; type: ADME, Canis lupus familiaris, Hepatocyte; conditions: read-out: Fmax
[14] = Efflux ratio of apparent permeability across basolateral to apical side over apical to basolateral side in human Caco-2 cells at 2 uM measured after 2 hrs; type: ADME, cell-based; conditions: caco-2, 2 h
Method in brief: (§2)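 Bidirectional Caco-2 transport at 2 μm over 2 h, apical→basolateral and basolateral→apical. Apparent permeability (P_app) is taken from compound transport. Efflux ratio is P_app B→A divided by P_app A→B.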

[15] = Apparent permeability across apical to basolateral side in human Caco-2 cells at 2 uM measured after 2 hrs; type: ADME, cell-based; conditions: caco-2, 2 h; method in brief: as §2
[16] = Stability in rat hepatocytes assessed as maximum bioavailability; type: ADME, Hepatocyte; conditions: read-out: Fmax
[17] = Clearance in monkey liver microsomes; type: ADME, Macaca mulatta, Microsome; conditions: rhesus monkey
[18] = Clearance in rat liver microsomes; type: ADME, Microsome
[19] = Stability in monkey liver microsomes assessed as maximum bioavailability; type: ADME, Macaca mulatta, Microsome; conditions: rhesus monkey, read-out: Fmax
[20] = Stability in rat liver microsomes assessed as maximum bioavailability; type: ADME, Microsome; conditions: read-out: Fmax
[21] = Clearance in human hepatocytes; type: ADME, cell-based, Hepatocyte
[22] = Stability in human hepatocytes assessed as maximum bioavailability; type: ADME, Hepatocyte; conditions: read-out: Fmax
[23] = Clearance in monkey hepatocytes; type: ADME, cell-based, Macaca mulatta, Hepatocyte; conditions: rhesus monkey
[24] = Stability in monkey hepatocytes assessed as maximum bioavailability; type: ADME, Macaca mulatta, Hepatocyte; conditions: rhesus monkey, read-out: Fmax
[25] = Stability in dog liver microsomes; type: ADME, Canis lupus familiaris, Microsome
[26] = Volume of distribution at steady state in Wistar rat at 0.3 mg/kg, iv; type: ADME, organism-based; conditions: in vivo
Method in brief: (§3)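 Single intravenous dose: 0.3 mg kg⁻¹ in male Wistar rats; 0.1 mg kg⁻¹ in female Beagle dogs. Plasma pharmacokinetics gave steady-state volume of distribution.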

[27] = Volume of distribution at steady state in Beagle dog at 0.1 mg/kg, iv; type: ADME, organism-based, Canis lupus familiaris; conditions: in vivo; method in brief: as §3
[28] = Dose normalized Cmax in Beagle dog at 0.2 mg/kg, po; type: ADME, organism-based, Canis lupus familiaris; conditions: in vivo

SMILES | IC50 [1] [nM] | IC50 [4] [nM] | CLhep predicted [5] [mL/min/kg] | CLhep predicted [6] [mL/min/kg] | CLhep predicted [7] [mL/min/kg] | CLH [8] [mL/min/kg] | Fh [9] [%] | Fh [10] [%] | Fh [11] [%] | CLH [12] [mL/min/kg] | Fh [13] [%] | Papp [15] [×10⁻⁶ cm/s] | Fh [16] [%] | CLH [17] [mL/min/kg] | Fh [19] [%] | Fh [20] [%] | CLH [21] [mL/min/kg] | Fh [22] [%] | CLH [23] [mL/min/kg] | Fh [24] [%] | other results
Cc1c(NC(=O)c2cc(C(N)=O)nc3ccccc23)c(C(F)(F)F)nn1Cc1ccc(C#N)cc1 | 6 | 170 | 30 | 3.5 | 23.3 | 1 | 84 | 74 | 97 | 1.83 | 95 | – | – | – | – | – | – | – | – | – | IC50 [2]: 69000 nM; IC50 [3]: 580 nM; Ratio [14]: 3.7
Cc1c(NC(=O)c2cc(C(F)(F)F)nc3ccc(Br)cc23)c(C(F)(F)F)nn1Cc1ccc(F)cc1 | – | – | 43.3 | – | 36.7 | – | – | 59 | – | – | – | 0.35 | – | – | – | – | – | – | – | – | –
Cc1c(NC(=O)c2cc(C(N)=O)nc3cc(F)ccc23)c(C(F)(F)F)nn1Cc1ccc(C#N)cn1 | 4 | 620 | 0.667 | 3.17 | 6 | 0.017 | 86 | 93 | 100 | 0.017 | 100 | 1.6 | 99 | 6.7 | 84 | 91 | 0.5 | 98 | 5.33 | 88 | CLH [18]: 6.17 mL/min/kg
Cc1c(NC(=O)c2cc(C(N)=O)nc3cc(F)ccc23)c(C(F)(F)F)nn1Cc1ccc(C#N)cc1 [BAY-876] | – | 290 | 7.67 | 5.33 | – | – | 76 | 94 | 100 | 3.3 | 90 | – | 89 | 12.7 | 70 | 74 | 6.17 | 72 | 23.3 | 46 | Stability [25]: Stable; Vdss [26]: 0.79 L/kg; Vdss [27]: 1 L/kg; Cmax/dose [28]: 0.93 kg/L
